Calls of active or inactive are those of the source. The calls are words filed in the database; no cut-off is given here.
What was measured:
KM12 = assay: Cytotoxicity against human KM12 cells assessed as cell growth at 10 uM after 48 hrs by SRB assay; format: functional; conditions: KM12, 48 h, read-out: Activity
Summary of the method: (§1)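 NCI primary single-dose screen at 10^-5 M against the full panel of about 60 human tumor cell lines. Cells were in RPMI-1640 with 5% fetal calf serum and 2 mM L-glutamine and preincubated 24 h. Compound was given in DMSO with 48 h exposure. Growth was estimated by sulforhodamine B protein assay.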

OVCAR-3 [1] = assay: Antitumor activity against human OVCAR3 cells implanted in mouse dosed qd for 4 days by formazan dye-based hollow fiber assay; format: functional, organism-based
Summary of the method: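 Cells grown inside polyvinylidene fluoride hollow fibers; each line implanted into both intraperitoneal and subcutaneous compartments in mice. Compound given ip at two doses on a QD x 4 schedule. Fibers then recovered and viable cell mass measured by formazan dye conversion. Scored 2 per dose giving ≥50% reduction in viable cell mass (%T/C 50).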

NCI-H226 = assay: Cytotoxicity against human NCI-H226 cells after 48 hrs by SRB assay; format: functional; conditions: NCI-H226, 48 h
Summary of the method: (§2)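 NCI five-dose screen on the ~60-line human tumor panel. Cells grown in RPMI-1640 with 5% fetal calf serum and 2 mM L-glutamine, seeded at line-dependent density and preincubated 24 h. Compound added from DMSO at 10-fold dilutions from 10^-4 to 10^-8 M, continuous exposure 48 h. Growth read by sulforhodamine B protein stain. GI50, TGI and LC50 derived per line.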

UACC-257 = assay: Cytotoxicity against human UACC257 cells after 48 hrs by SRB assay; format: functional; conditions: UACC-257, 48 h
Summary of the method: (§3)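 NCI 60-cell-line five-dose screen. Cells were grown in 1640 medium with 5% fetal calf serum and 2 mM L-glutamine, with inoculum density set by cell line, and pre-incubated 24 h. Compound in DMSO was added at 10^-4 to 10^-8 M (10-fold steps) with 48 h continuous exposure. Growth was read by SRB protein assay, and GI50, TGI and LC50 were derived from dose-response.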

BT-549 = assay: Cytotoxicity against human BT549 cells after 48 hrs by SRB assay; format: functional; conditions: BT-549, 48 h
Summary of the method: (§4)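 NCI ~60-line panel in RPMI-1640 with 5% fetal calf serum and 2 mM L-glutamine, pre-incubated 24 h. Compound in DMSO tested at five 10-fold concentrations (10^-4 to 10^-8 M) with 48 h continuous exposure. Growth measured by sulforhodamine B protein assay. GI50 (50% net growth inhibition), TGI (total inhibition) and LC50 (50% net cell death) derived from dose-response.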

HL-60(TB) = assay: Cytotoxicity against human HL-60(TB) cells after 48 hrs by SRB assay; format: functional; conditions: HL-60, 48 h
Summary of the method: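 NCI 60-cell-line screen, five-dose assay: cells in RPMI1640 (printed "PMI1640") with 5% fetal calf serum and 2 mM L-glutamine, pre-incubated 24 h before compound addition. Compound in DMSO at 10-4, 10-5, 10-6, 10^-7 and 10^-8 M; continuous 48 h exposure. Growth estimated by sulforhodamine B protein assay; log GI50, TGI and LC50 derived from dose-response.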

NCI-H460 [2] = assay: Cytotoxicity against human NCI-H460 cells assessed as cell growth at 10 uM after 48 hrs by SRB assay; format: functional; conditions: NCI-H460, 48 h, read-out: Activity; summary of the method: as §1
MOLT-4 = assay: Cytotoxicity against human MOLT4 cells assessed as cell growth at 10 uM after 48 hrs by SRB assay; format: functional; conditions: MOLT-4, 48 h, read-out: Activity; summary of the method: as §1
EKVX [3] = assay: Cytotoxicity against human EKVX cells after 48 hrs by SRB assay; format: functional; summary of the method: as §4
RPMI-8226 = assay: Cytotoxicity against human RPMI8226 cells after 48 hrs by SRB assay; format: functional; conditions: RPMI-8226, 48 h; summary of the method: as §2
HCT-116 = assay: Cytotoxicity against human HCT116 cells assessed as cell growth at 10 uM after 48 hrs by SRB assay; format: functional; conditions: HCT-116, 48 h, read-out: Activity
Summary of the method: (§5)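 NCI primary single-dose screen at 10^-5 M against the ~60 human tumour cell line panel. Cells grown in RPMI-1640 with 5% fetal calf serum and 2 mM L-glutamine and pre-incubated 24 h before compound addition. Compound added from DMSO solution with 48 h exposure. Growth read by sulforhodamine B protein staining.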

COLO 205 [4] = assay: Cytotoxicity against human COLO205 cells after 48 hrs by SRB assay; format: functional; conditions: COLO 205, 48 h; summary of the method: as §4
CAKI-1 = assay: Cytotoxicity against human Caki1 cells assessed as cell growth at 10 uM after 48 hrs by SRB assay; format: functional; conditions: CAKI-1, 48 h, read-out: Activity; summary of the method: as §5
SK-MEL-28 = assay: Cytotoxicity against human SK-MEL-28 cells after 48 hrs by SRB assay; format: functional; conditions: SK-MEL-28, 48 h; summary of the method: as §3
PC-3 = assay: Cytotoxicity against human PC3 cells assessed as cell growth at 10 uM after 48 hrs by SRB assay; format: functional; conditions: PC-3, 48 h, read-out: Activity; summary of the method: as §1
NCI-H460 [5] = assay: Cytotoxicity against human NCI-H460 cells after 48 hrs by SRB assay; format: functional; conditions: NCI-H460, 48 h; summary of the method: as §2
COLO 205 [6] = assay: Cytotoxicity against human COLO205 cells assessed as cell growth at 10 uM after 48 hrs by SRB assay; format: functional; conditions: COLO 205, 48 h, read-out: Activity; summary of the method: as §5
EKVX [7] = assay: Cytotoxicity against human EKVX cells assessed as cell growth at 10 uM after 48 hrs by SRB assay; format: functional; conditions: read-out: Activity; summary of the method: as §5
OVCAR-3 [8] = assay: Cytotoxicity against human OVCAR3 cells assessed as cell growth at 10 uM after 48 hrs by SRB assay; format: functional; conditions: OVCAR-3, 48 h, read-out: Activity; summary of the method: as §1
CCRF-CEM = assay: Cytotoxicity against human CCRF-CEM cells assessed as cell growth at 10 uM after 48 hrs by SRB assay; format: functional; conditions: read-out: Activity; summary of the method: as §5
SK-MEL-5 = assay: Cytotoxicity against human SK-MEL-5 cells assessed as cell growth at 10 uM after 48 hrs by SRB assay; format: functional; conditions: SK-MEL-5, 48 h, read-out: Activity
Summary of the method: (§6)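 NCI primary one-dose screen at 10^-5 M against the full panel of about 60 human tumour cell lines, run to the NCI Drug Evaluation Branch protocol.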

UO-31 = assay: Cytotoxicity against human UO31 cells assessed as cell growth at 10 uM after 48 hrs by SRB assay; format: functional; conditions: UO-31, 48 h, read-out: Activity; summary of the method: as §6

CCc1ccc(-c2ccc(=O)n(-c3ccc(S(N)(=O)=O)cc3)n2)cc1
growth at 10 µM (KM12): 13.6% | Activity (OVCAR-3 [1]): inactive | LC50 (NCI-H226): > 100 µM | GI50 (NCI-H226; read-out: GI50): 13.5 µM | GI50 (NCI-H226; read-out: pGI50 (converted)): 13.5 µM | TGI (NCI-H226; read-out: pTGI): > 100 µM | LC50 (UACC-257): > 100 µM | GI50 (UACC-257; read-out: GI50): > 100 µM | GI50 (UACC-257; read-out: pGI50 (converted)): > 100 µM | TGI (UACC-257; read-out: pTGI): > 100 µM | LC50 (BT-549): 85.1 µM | GI50 (BT-549; read-out: GI50): 0.756 µM | GI50 (BT-549; read-out: pGI50 (converted)): 0.759 µM | TGI (BT-549; read-out: pTGI (converted)): 17.8 µM | LC50 (HL-60(TB)): > 100 µM | GI50 (HL-60(TB); read-out: GI50): 0.376 µM | GI50 (HL-60(TB); read-out: pGI50 (converted)): 0.38 µM | TGI (HL-60(TB); read-out: pTGI (converted)): 3.02 µM | growth at 10 µM (NCI-H460 [2]): 12.6% | growth at 10 µM (MOLT-4): 16% | LC50 (50% net cell death) (EKVX [3]): > 100 µM | GI50 (EKVX [3]; read-out: GI50): 2.79 µM | GI50 (EKVX [3]; read-out: pGI50 (converted)): 2.82 µM | TGI (EKVX [3]; read-out: pTGI): > 100 µM | LC50 (RPMI-8226): > 100 µM | GI50 (RPMI-8226; read-out: GI50): 0.479 µM | GI50 (RPMI-8226; read-out: pGI50 (converted)): 0.479 µM | TGI (RPMI-8226; read-out: pTGI (converted)): 8.51 µM | growth at 10 µM (HCT-116): 16.8% | LC50 (COLO 205 [4]): > 100 µM | GI50 (COLO 205 [4]; read-out: GI50): 0.976 µM | GI50 (COLO 205 [4]; read-out: pGI50 (converted)): 0.977 µM | TGI (COLO 205 [4]; read-out: pTGI (converted)): 30.9 µM | growth at 10 µM (CAKI-1): 36.6% | LC50 (SK-MEL-28): > 100 µM | GI50 (SK-MEL-28; read-out: GI50): 1.37 µM | GI50 (SK-MEL-28; read-out: pGI50 (converted)): 1.38 µM | TGI (SK-MEL-28; read-out: pTGI): > 100 µM | growth at 10 µM (PC-3): 35% | LC50 (NCI-H460 [5]): 63.1 µM | GI50 (NCI-H460 [5]; read-out: GI50): 0.438 µM | GI50 (NCI-H460 [5]; read-out: pGI50 (converted)): 0.437 µM | TGI (NCI-H460 [5]; read-out: pTGI (converted)): 4.47 µM | growth at 10 µM (COLO 205 [6]): 26% | growth at 10 µM (EKVX [7]): 69.1% | growth at 10 µM (OVCAR-3 [8]): -56.8% | growth at 10 µM (CCRF-CEM): 27.9% | growth at 10 µM (SK-MEL-5): 12.9% | growth at 10 µM (UO-31): 38.4%

From ChEMBL document CHEMBL1944532, “Synthesis and evaluation of anticancer activity of some novel 6-aryl-2-(p-sulfamylphenyl)-pyridazin-3(2H)-ones” (Eur J Med Chem, 2012)
